Reference: ChEMBL document CHEMBL4428071 (J Med Chem, 2016)
≈ marks a conversion by molar mass, not a printed value. Calls of active or inactive are those of the source. The calls are words filed in the database; no cut-off is given here.

Experiments:
Homo sapiens [1] = species on record: Homo sapiens; assay: Inhibition of TEL-fused cKIT L567P mutant (unknown origin) expressed in mouse BA/F3 cells assessed as cell growth inhibition after 72 hrs by cell titer-glo assay; assay type: cell-based
Procedure, shortened: (§1)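 Cells seeded at 3000 per well and exposed to serial compound dilutions for 72 h. Viability read by CellTiter-Glo luminescence and normalised to DMSO controls; mean of three independent measurements. BaF3 lines kept IL-3-free in RPMI 1640/10% FBS after retroviral transduction and puromycin selection. GIST lines grown in DMEM/10% FBS.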

[2] = test system: Mast/stem cell growth factor receptor Kit (Homo sapiens), P10721 [V654A]; assay: Inhibition of TEL-fused cKIT V654A mutant (unknown origin) expressed in mouse BA/F3 cells assessed as cell growth inhibition after 72 hrs by cell titer-glo assay; assay type: cell-based; procedure, shortened: as §1
[3] = test system: Mast/stem cell growth factor receptor Kit (Homo sapiens), P10721 [T670I]; assay: Inhibition of TEL-fused cKIT T670I mutant (unknown origin) expressed in mouse BA/F3 cells assessed as cell growth inhibition after 72 hrs by cell titer-glo assay; assay type: cell-based; procedure, shortened: as §1
[4] = test system: Mast/stem cell growth factor receptor Kit (Homo sapiens), P10721 [D816V]; assay: Inhibition of TEL-fused cKIT D816V mutant (unknown origin) expressed in mouse BA/F3 cells assessed as cell growth inhibition after 72 hrs by cell titer-glo assay; assay type: cell-based; procedure, shortened: as §1
[5] = target: T1, Mast/stem cell growth factor receptor Kit (Homo sapiens, UniProt P10721); assay: Ratio of Imatinib IC50 to compound IC50 for wild type cKIT in human GIST-T1 cells; assay type: cell-based
[6] = target: T1, Mast/stem cell growth factor receptor Kit; assay: Inhibition of His-tagged cKIT (unknown origin) expressed in Sf9 cells using Poly(4:1 Glu, Tyr) peptide as substrate after 1 hr by ADP-glo kinase assay
[7] = target: T2, Mast/stem cell growth factor receptor Kit (Homo sapiens, UniProt P10721, T670I); assay: Inhibition of His-tagged cKIT T670I mutant (544 to 935 residues) (unknown origin) expressed in Sf9 cells using Poly(4:1 Glu, Tyr) peptide as substrate after 1 hr by ADP-glo kinase assay
[8] = target: Epithelial discoidin domain-containing receptor 1 (Homo sapiens) (UniProt Q08345); assay: Inhibition of partial length human DDR1 expressed in bacterial expression system assessed as activity remaining at 1 uM by kinome scan assay
[9] = target: Vascular endothelial growth factor receptor 3 (Homo sapiens) (UniProt P35916); assay: Inhibition of partial length human FLT4 expressed in bacterial expression system assessed as activity remaining at 1 uM by kinome scan assay
[10] = target: Serine/threonine-protein kinase 10 (Homo sapiens) (UniProt O94804); assay: Inhibition of partial length human LOK expressed in bacterial expression system assessed as activity remaining at 1 uM by kinome scan assay
[11] = target: Platelet-derived growth factor receptor beta (Homo sapiens) (UniProt P09619); assay: Inhibition of partial length human PDGFRbeta expressed in bacterial expression system assessed as activity remaining at 1 uM by kinome scan assay
[12] = target: Vascular endothelial growth factor receptor 3 (Homo sapiens) (UniProt P35916); assay: Inhibition of TEL-fused partial length human FLT4 expressed in mouse BA/F3 cells after 72 hrs by cell titer-glo assay; assay type: cell-based; procedure, shortened: as §1
[13] = target: Platelet-derived growth factor receptor beta (Homo sapiens) (UniProt P09619); assay: Inhibition of TEL-fused partial length human PDGFRbeta expressed in mouse BA/F3 cells after 72 hrs by cell titer-glo assay; assay type: cell-based; procedure, shortened: as §1
[14] = target: T1, Mast/stem cell growth factor receptor Kit; assay: Inhibition of wild type cKIT autophosphorylation at Y703 in human GIST-T1 cells at 100 nM after 1 hr by Western blot analysis; assay type: cell-based
Procedure, shortened: (§2)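 GIST-T1 or GIST-5R cells in DMEM with 10% FBS were treated with serially diluted compound for 1 h. Cells were then lysed and analysed by western blotting.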

[15] = target: T1, Mast/stem cell growth factor receptor Kit; assay: Inhibition of wild type cKIT autophosphorylation at Y823 in human GIST-T1 cells at 100 nM after 1 hr by Western blot analysis; assay type: cell-based; procedure, shortened: as §2
[16] = target: T1, Mast/stem cell growth factor receptor Kit; assay: Inhibition of wild type cKIT in human GIST-T1 cells assessed as downregulation of S6 phosphorylation at S235/236 after 1 hr by Western blot analysis; assay type: cell-based
Procedure, shortened: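 GIST-T1 cells in DMEM with 10% FBS were exposed to serially diluted compound for 1 h, then lysed. Lysates were analysed by western blot with phospho-specific antibodies against AKT (Ser473), ERK1/2 (Thr202/Tyr204) and S6 ribosomal protein (Ser235/236), each alongside its total protein.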

[17] = target: T2, Mast/stem cell growth factor receptor Kit; assay: Inhibition of cKIT T670I mutant autophosphorylation at Y703 in human GIST-5R cells at 0.1 to 3 uM after 1 hr by Western blot analysis; assay type: cell-based; procedure, shortened: as §2
[18] = target: T2, Mast/stem cell growth factor receptor Kit; assay: Inhibition of cKIT T670I mutant autophosphorylation at Y823 in human GIST-5R cells at 0.1 to 3 uM after 1 hr by Western blot analysis; assay type: cell-based; procedure, shortened: as §2
[19] = target: T2, Mast/stem cell growth factor receptor Kit; assay: Inhibition of cKIT T670I mutant in human GIST-5R cells assessed as downregulation of AKT phosphorylation at S473 after 1 hr by Western blot analysis; assay type: cell-based; procedure, shortened: as §2
GISTT1 = assay: Induction of apoptosis in human GISTT1 cells assessed as increase in cleaved PARP levels after at 30 nM 24 hrs by Western blot analysis; assay type: functional, cell-based
Procedure, shortened: (§3)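 GIST-T1 or GIST-5R cells in DMEM with 10% FBS were exposed to serially diluted compound for 24 h. Apoptosis was assessed by western blot with PARP and GAPDH antibodies.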

Homo sapiens [20] = species on record: Homo sapiens; assay: Induction of apoptosis in human GIST5R cells assessed as increase in cleaved PARP levels after 24 hrs by Western blot analysis; assay type: functional, cell-based; procedure, shortened: as §3
Homo sapiens [21] = species on record: Homo sapiens; assay: Induction of apoptosis in human GIST5R cells assessed as increase in cleaved PARP levels after at 30 nM 24 hrs by Western blot analysis; assay type: functional, cell-based; procedure, shortened: as §3
[22] = Apparent clearance in Sprague-Dawley rat at 1 mg/kg, iv measured up to 8 hrs post dosing; assay type: ADME, organism-based; details: in vivo, read-out: CL(app) (converted)
Procedure, shortened: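 Male Sprague-Dawley rats, 8 weeks old, fasted overnight; iv dosing from a 1 mg/mL solution in 5% DMSO/40% PEG400/55% saline. Jugular-vein blood (~0.2 mL, heparinised) taken at 1, 5, 15, 30 min and 1, 2, 4, 6, 8 h; plasma held at -80 °C until analysis; n=3.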

[23] = Solubility of the compound in pure water; assay type: physicochemical
Procedure, shortened: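 Solubility measured in PBS pH 7.4 and in pure water, reported as µg/mL.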

BaF3 [24] = assay: Antitumor activity against TEL-fused cKIT T670I mutant expressing mouse BA/F3 cells allografted in nu/nu mouse assessed as tumor growth inhibition at 25 mg/kg, ip administered daily for 10 days; assay type: functional; details: 240 h, read-out: TGI
Procedure, shortened: (§4)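 Female nu/nu mice, 5 weeks old at purchase, given 1 million BaF3-TEL-cKIT-T670I cells in PBS/Matrigel 1:1 subcutaneously on the right flank. At tumour volume 200–400 mm3, randomised into groups of 7 and dosed IP daily for 10 days (25, 50, 100 mg/kg/d or vehicle: 0.5% methylcellulose/0.4% Tween80 in water). Tumour volume (W2×L/2) and body weight recorded daily.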

BaF3 [25] = assay: Antitumor activity against TEL-fused cKIT T670I mutant expressing mouse BA/F3 cells allografted in nu/nu mouse assessed as tumor growth inhibition at 100 mg/kg/day, ip administered daily for 10 days; assay type: functional; details: 240 h, read-out: TGI; procedure, shortened: as §4

T1 sequence (P10721 whole entry): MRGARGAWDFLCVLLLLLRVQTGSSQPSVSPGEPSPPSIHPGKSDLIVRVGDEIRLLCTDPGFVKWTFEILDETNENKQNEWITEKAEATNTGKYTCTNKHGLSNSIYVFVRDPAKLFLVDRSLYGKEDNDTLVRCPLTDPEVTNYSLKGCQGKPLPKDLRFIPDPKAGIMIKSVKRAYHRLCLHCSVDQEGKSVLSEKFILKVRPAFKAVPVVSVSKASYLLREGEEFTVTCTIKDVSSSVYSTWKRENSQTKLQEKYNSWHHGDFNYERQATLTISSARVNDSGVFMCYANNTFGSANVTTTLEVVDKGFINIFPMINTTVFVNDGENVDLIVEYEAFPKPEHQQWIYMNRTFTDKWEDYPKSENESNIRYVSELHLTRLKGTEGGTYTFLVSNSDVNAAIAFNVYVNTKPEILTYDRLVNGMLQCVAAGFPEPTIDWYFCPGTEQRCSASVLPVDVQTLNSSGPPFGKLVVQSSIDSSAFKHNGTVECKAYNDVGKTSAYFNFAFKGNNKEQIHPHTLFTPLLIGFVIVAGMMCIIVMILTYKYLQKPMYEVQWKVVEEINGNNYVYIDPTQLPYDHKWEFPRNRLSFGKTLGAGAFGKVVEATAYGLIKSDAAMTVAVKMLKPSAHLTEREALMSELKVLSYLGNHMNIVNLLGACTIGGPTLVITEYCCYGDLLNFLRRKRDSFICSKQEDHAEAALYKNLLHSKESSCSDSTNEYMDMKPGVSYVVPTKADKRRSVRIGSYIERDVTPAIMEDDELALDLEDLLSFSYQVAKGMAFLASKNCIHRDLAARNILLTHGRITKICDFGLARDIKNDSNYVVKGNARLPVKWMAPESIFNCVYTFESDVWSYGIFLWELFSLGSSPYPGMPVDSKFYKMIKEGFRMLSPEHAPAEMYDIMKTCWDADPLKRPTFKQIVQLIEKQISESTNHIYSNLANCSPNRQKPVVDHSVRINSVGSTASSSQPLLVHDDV
T2 sequence (P10721 26-976 T670I limits assumed): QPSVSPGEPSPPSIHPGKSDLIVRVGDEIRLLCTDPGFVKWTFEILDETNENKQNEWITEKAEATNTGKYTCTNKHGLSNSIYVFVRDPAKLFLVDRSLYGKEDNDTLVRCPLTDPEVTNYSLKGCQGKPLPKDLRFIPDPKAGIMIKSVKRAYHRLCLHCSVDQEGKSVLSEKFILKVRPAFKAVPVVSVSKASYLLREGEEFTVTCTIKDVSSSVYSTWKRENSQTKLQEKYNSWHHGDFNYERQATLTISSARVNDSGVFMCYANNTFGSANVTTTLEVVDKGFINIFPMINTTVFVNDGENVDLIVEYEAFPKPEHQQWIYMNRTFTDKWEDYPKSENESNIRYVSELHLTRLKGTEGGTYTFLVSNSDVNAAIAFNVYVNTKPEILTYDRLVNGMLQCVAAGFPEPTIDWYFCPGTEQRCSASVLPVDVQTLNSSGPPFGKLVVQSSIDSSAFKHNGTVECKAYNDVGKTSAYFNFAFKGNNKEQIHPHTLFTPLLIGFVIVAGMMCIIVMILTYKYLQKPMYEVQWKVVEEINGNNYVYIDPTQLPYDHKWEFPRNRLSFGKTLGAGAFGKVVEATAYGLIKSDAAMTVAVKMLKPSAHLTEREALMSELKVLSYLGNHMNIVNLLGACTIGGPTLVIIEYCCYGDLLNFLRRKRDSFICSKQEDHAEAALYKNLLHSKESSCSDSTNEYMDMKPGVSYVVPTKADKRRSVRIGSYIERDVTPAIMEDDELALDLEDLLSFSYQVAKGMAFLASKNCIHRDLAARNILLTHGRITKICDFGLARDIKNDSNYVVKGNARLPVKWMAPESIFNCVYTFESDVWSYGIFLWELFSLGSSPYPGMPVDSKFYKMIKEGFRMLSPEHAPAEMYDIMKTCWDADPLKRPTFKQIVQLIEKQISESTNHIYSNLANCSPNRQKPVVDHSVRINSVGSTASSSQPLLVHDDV
Platelet-derived growth factor receptor beta (Homo sapiens), sequence (P09619 whole entry, the tested form may be a part): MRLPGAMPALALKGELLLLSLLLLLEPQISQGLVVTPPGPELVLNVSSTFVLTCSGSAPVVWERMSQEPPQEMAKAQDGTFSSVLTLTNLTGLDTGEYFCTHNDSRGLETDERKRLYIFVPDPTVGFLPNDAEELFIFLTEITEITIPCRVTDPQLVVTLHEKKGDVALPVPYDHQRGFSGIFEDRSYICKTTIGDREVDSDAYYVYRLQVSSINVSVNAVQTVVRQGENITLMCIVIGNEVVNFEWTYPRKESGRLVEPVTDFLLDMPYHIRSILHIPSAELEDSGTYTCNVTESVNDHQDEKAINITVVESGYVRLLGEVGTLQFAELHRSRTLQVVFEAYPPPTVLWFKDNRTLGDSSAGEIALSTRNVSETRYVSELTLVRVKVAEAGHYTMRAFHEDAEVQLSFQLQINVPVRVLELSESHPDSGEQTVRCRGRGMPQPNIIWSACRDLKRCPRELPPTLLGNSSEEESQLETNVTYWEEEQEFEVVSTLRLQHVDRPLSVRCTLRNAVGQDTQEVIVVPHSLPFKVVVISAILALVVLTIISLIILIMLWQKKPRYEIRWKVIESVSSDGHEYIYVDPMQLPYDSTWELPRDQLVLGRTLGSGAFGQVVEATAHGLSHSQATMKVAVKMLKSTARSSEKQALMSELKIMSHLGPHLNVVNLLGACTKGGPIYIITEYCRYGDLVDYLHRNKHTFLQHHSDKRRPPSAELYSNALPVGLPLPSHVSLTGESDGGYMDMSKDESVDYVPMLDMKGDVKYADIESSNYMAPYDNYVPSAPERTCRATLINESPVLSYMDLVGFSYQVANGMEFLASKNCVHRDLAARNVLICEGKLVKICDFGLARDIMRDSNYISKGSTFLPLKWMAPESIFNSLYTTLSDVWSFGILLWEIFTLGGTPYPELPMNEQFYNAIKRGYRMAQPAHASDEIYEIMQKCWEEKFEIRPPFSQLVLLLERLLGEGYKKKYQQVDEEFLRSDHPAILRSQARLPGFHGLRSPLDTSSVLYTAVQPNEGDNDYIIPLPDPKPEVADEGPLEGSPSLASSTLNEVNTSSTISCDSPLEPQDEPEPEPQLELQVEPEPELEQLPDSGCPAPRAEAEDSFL
Vascular endothelial growth factor receptor 3 (Homo sapiens), sequence (P35916 whole entry, the tested form may be a part): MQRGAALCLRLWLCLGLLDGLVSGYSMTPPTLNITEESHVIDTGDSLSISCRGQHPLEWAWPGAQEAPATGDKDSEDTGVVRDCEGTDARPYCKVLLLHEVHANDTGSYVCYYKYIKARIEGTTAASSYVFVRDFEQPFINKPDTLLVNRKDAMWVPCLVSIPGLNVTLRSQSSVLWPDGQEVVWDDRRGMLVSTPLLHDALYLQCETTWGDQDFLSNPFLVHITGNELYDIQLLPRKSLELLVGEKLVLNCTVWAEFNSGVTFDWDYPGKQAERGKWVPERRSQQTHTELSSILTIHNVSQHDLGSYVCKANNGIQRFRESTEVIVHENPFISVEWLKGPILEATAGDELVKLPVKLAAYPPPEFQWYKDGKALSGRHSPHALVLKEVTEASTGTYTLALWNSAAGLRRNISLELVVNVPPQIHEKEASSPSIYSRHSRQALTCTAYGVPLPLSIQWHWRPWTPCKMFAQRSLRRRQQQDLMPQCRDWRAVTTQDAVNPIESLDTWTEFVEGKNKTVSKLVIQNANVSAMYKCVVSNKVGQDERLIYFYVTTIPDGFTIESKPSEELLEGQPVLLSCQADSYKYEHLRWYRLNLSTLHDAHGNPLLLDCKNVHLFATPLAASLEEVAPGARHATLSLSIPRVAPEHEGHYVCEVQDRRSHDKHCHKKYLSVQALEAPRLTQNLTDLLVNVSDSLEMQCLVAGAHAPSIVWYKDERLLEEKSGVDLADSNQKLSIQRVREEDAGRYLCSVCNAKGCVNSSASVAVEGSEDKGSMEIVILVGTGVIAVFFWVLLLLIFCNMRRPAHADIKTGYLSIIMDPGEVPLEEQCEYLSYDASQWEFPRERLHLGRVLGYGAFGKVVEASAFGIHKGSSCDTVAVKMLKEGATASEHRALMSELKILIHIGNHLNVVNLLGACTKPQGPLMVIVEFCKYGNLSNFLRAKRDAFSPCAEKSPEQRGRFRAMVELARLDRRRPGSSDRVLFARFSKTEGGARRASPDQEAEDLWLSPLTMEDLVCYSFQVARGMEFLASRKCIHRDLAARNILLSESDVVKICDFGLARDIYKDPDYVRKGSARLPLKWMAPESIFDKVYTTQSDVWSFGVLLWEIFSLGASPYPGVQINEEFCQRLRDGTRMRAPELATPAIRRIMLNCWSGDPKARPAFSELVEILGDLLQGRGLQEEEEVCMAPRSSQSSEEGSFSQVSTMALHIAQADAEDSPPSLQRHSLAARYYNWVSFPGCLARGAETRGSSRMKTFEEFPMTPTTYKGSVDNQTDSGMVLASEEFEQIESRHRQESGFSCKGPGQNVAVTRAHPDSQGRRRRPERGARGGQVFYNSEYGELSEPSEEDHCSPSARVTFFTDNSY
Mast/stem cell growth factor receptor Kit (Homo sapiens), P10721 [T670I], sequence (P10721 whole entry T670I, the tested form may be a part): as the sequence (P10721 whole entry) above, with T670I counted along it
Mast/stem cell growth factor receptor Kit (Homo sapiens), P10721 [V654A], sequence (P10721 whole entry V654A, the tested form may be a part): as the sequence (P10721 whole entry) above, with V654A counted along it
Mast/stem cell growth factor receptor Kit (Homo sapiens), P10721 [D816V], sequence (P10721 whole entry D816V, the tested form may be a part): as the sequence (P10721 whole entry) above, with D816V counted along it

`CCC(=O)NCC1CCN(c2ccc(NC(=O)Nc3cccc(Oc4ccnc5cc(OC)c(OC)cc45)c3)cc2C(F)(F)F)CC1` showed a GI50 (Homo sapiens [1]) of 23 nM, a GI50 [2] of 320 nM and a GI50 [3] of 63 nM. For the same molecule, the GI50 [4] was 670 nM, the Ratio IC50 [5] was 7 and the IC50 [6] was 33 nM. For the same molecule, the IC50 [7] was 99 nM, the Activity [8] was under 1% and the Activity [9] was 0%. It also gave an Activity [10] of 0.35%, an Activity [11] of 0% and a GI50 [12] of 240 nM. For the same molecule, the GI50 [13] was 5 nM, the inhibition [14] was “Active” and the inhibition [15] was “Active”. For the same molecule, the EC50 [16] was under 100 nM, the EC50 [17] was under 100 nM and the EC50 [18] was under 100 nM. For the same molecule, the EC50 [19] was under 100 nM, the Activity (GISTT1) was “Active” and the Activity (Homo sapiens [20]) was “Dose-dependent effect”. The Activity (Homo sapiens [21]) was “Active”, the clearance [22] was 46 mL/min/kg and the solubility [23] was 78 µM (≈ 50.8 µg/mL). It also gave an inhibition in vivo at 25 mg/kg (BaF3 [24]) of 18.3% and an inhibition in vivo at 100 mg/kg/day (BaF3 [25]) of 47.7%.
